MrgX1 ag = agonists of human MrgX1 receptor, primary screen, HEK293 cells, Fluo-4 calcium flux; Mas-related G-protein coupled receptor member X1 (Homo sapiens), Q96LB2; Fluo-4 calcium fluorescence, agonist mode; stronger effect = higher value; B-score at 10 µM; 0.44% of 310,000 active; AID 588627, 2011;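 active = calcium response B-score plate-corrected fluorescence ratio at least 3 library SD, with starting fluorescence B-score inside 5 SD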
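Test system: Stable human MrgX1 HEK293 cell line | Schedule: Overnight plating before 1 h dye loading | Read-out basis: Baseline-normalised fluorescence change ratio, B-scored | Detection: Kinetic calcium dye fluorescence, Fluo-4 NW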
RGS4 pot = RGS4 potentiators or activators, primary screen, cell-based, HEK293 M3R inducible RGS4, calcium flux | AID 463111, 2010 | carbachol calcium flux Fluo4; stronger effect = lower value | B-score at 10 µM | 0.92% of 310,000 active;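 active = B-score of the integrated calcium signal more than 4 SD below the library mean, with starting fluorescence not abnormally high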;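 note: negative B-score means reduced calcium response which marks RGS4 activation or potentiation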
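test system = M3R-expressing HEK293 line, RGS4 induced by doxycycline | probe or stimulus = carbachol at ECmax as muscarinic agonist stimulus | timing = dye loading 30 min 37 °C, buffer rest 30 min RT | signal = calcium dye Fluo4 fluorescence | evaluation = B score from integrated fluorescence ratio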
MrgX1 allo act = positive allosteric modulators of MrgX1, primary screen, HEK293 cells, Fluo-4 calcium flux; AID 588675, 2011; 0.63% of 310,000 active; FDSS; stronger effect = higher value; B-score at 10 µM; Mas-related G-protein coupled receptor member X1 (Homo sapiens), Q96LB2;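 active = plate-corrected calcium response at least 3 library SD above typical, normal starting fluorescence, not activating the receptor alone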;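 note: compound read alongside a low EC10 to EC30 dose of BAM8-22 agonist; peak minus trough fluorescence over baseline measured at the second addition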
RGS4 inh = RGS4 inhibitors, primary screen, cell-based, HEK293 M3R inducible RGS4, calcium flux; 0.45% of 310,000 active; Fluo-4 calcium flux; stronger effect = higher value; triggered by carbachol at its EC20; B-score at 10 µM;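 active = B-score, a plate-corrected calcium signal, over three deviations above library mean, with baseline fluorescence within five deviations of library mean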;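 note: RGS4 expression induced by doxycycline in cells with stable M3 receptor; B-score is computed from the integrated fluorescence ratio over baseline after carbachol; higher B-score means a larger calcium signal and so more RGS4 inhibition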
Target sequence (P49798 whole entry, looked up): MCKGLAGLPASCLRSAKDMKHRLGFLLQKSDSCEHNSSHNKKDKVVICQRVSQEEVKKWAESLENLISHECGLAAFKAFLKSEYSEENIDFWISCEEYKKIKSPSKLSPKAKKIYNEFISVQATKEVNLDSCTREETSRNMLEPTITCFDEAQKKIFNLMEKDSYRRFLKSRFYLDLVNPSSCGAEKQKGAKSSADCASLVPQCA
MrgX1 antagonist = antagonists of human MrgX1 receptor, primary screen, HEK293 cells, Fluo-4 calcium flux | B-score at 10 µM | Mas-related G-protein coupled receptor member X1 (Homo sapiens), Q96LB2 | 1.3% of 310,000 active | BAM8-22 antagonism; stronger effect = lower value;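 active = calcium-response B-score plate-corrected more than 3 library SD below zero, starting fluorescence within 5 deviations, no agonist response on first addition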;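 note: peak minus trough fluorescence over baseline after final BAM8-22 challenge near maximal dose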
Of the large screens only hits and unclear results are named; the others gave an inactive call. Sampled rows, rich in hits. Any-hit rate of the full collection: about 3.5%.

CC1=C(SCCC#N)S/C(=C2\SC(C)=C(SCCC#N)S2)S1	MrgX1 antagonist -5.25
Cc1ccc(CN2CCN(/N=C/c3cc(Br)cc(Br)c3O)CC2)c(C)c1	none
COc1ccc(CCNS(=O)(=O)c2cc(C(=O)O)c(Cl)cc2Cl)cc1	none
COc1cccc(/C=N/NC(=O)N/N=C/c2cccc(OC)c2O)c1O	RGS4 pot -7.9
Cc1nn(-c2ccc(Cl)cc2)c(=O)c2ccccc12	none
CCN1/C(=C/c2ccc3cc(C)ccc3[n+]2CC)Sc2ccc3sccc3c21	MrgX1 ag 39
CC(=O)N(C)c1ccc(NC(=O)Nc2ccc(C)cc2)cc1	none
Cc1nc2nc(SCC(=O)NCCCN3CCCCCC3)nn2c(C)c1Cc1ccccc1	RGS4 pot -7.5
O=C(O)c1cccc(Nc2nc(-c3cccnc3)nc3ccccc23)c1	none
COCc1cc(C)nc(Sc2nc3c(c(=O)n(C)c(=O)n3C)n2C)c1C#N	none (no result: MrgX1 ag, MrgX1 allo act, MrgX1 antagonist)
CC1=CCC(C(=O)O)C(C(=O)Nc2ccc(-c3nc4ccc(C)cc4s3)cc2)C1 (centres undefined)	none
Cc1ccc(C2=NC3(CCCC3)NC2=S)cc1	none
COc1ccc(C2NC(=O)c3ccccc3O2)cc1 (centres undefined)	none
COc1ccc2oc(=N)c(C(=O)Nc3ccc(C)cc3)cc2c1	none
O=C(Nc1ccc(O)cc1)c1ccc2c(c1)C(=O)N(N1C(=O)c3ccccc3C1=O)C2=O	MrgX1 antagonist -5.8
Cc1ccc2c(c1)N(C(=O)CCC(=O)NC1CCCCCC1)CCO2	none
O=C(Nc1ccc(Cl)cc1)c1ccc2ncsc2c1	none
CC1(c2ccc(OC(F)F)cc2)NC(=O)N(CC(=O)Nc2ccc(OC(F)F)cc2)C1=O (centres undefined)	MrgX1 antagonist -12
Cc1c(C(=O)NC2=NCCS2)cccc1[N+](=O)[O-]	none
CCOc1cc(-c2nnc(NC(=O)c3ccco3)o2)cc(OCC)c1OCC	MrgX1 antagonist -4.9
O=C(O)C1=C[C@H](c2ccc(F)cc2)C[C@H](OCc2ccc(CO)cc2)O1	none
O=c1ccn([C@H]2C[C@H](O)[C@@H](CO)O2)c(=O)[nH]1	MrgX1 antagonist -6.8
Nc1ncc(-c2ccccc2)c(-c2ccc(O)cc2O)n1	none
Cc1ccc(C)c(NC(=O)CS(=O)(=O)c2cccc3nsnc23)c1	none
CC(C(=O)NCC1(c2ccccc2)CCCC1)N1CCOCC1 (centres undefined)	none
N#CC1=C(N)OC2=C(CN(Cc3ccccc3)C/C2=C\c2cccnc2)C1c1cccnc1 (centres undefined)	none
COc1cc(C(=O)Nc2cnc(NC(=O)C(C)C)cc2C)cc(OC)c1OC	MrgX1 antagonist -5.7
CCC[C@H](CN[C@@H](CNC)[C@H](C)CC)NCCc1cc(C(F)(F)F)cc(C(F)(F)F)c1	none
Cc1cccc(NC(=O)CN2CCC(NC(=O)C3CCCCC3)CC2)c1C	none
C[N+]1(CC(=O)OC2CCCCCCCCCCC2)CCCC1	RGS4 pot -7.2
COc1ccc(-c2cc(C(=O)N(C)Cc3ccccc3F)c3ccccc3n2)cc1OC	RGS4 pot -8.2
C=CCn1c(-c2ccccc2[N+](=O)[O-])n[nH]c1=S	none
COc1ccc([N+](=O)[O-])cc1NC(=O)C1(c2ccccc2)CCOCC1	MrgX1 allo act 8.7
O=C(CNC(=O)N1CC(=O)Nc2ccccc21)NCc1ccccc1Cl	none
CCN(CC)S(=O)(=O)c1ccc(-c2nnc(SCC(=O)Nc3cc(OC)cc(OC)c3)o2)cc1	MrgX1 antagonist -4.61
Cc1ccccc1-c1nc2sc3c(c2c(=O)n1N)CCCC3	MrgX1 allo act 18
NS(=O)(=O)c1ccc(CCNS(=O)(=O)c2cccc(C(=O)O)c2)cc1	none
CC(=O)Nc1ccc(SCC(=O)OCC(=O)NC(=O)NCCC(C)C)cc1	MrgX1 antagonist -7.35
COc1ccc(NC(=S)N(Cc2ccc(Cl)cc2)Cc2ccc(C(=O)O)cc2)cc1Cl	MrgX1 antagonist -4.6

Source: PubChem BioAssay
